The list is not random: actives were taken first. Their share in the collection is about 3.3%.
Rev-RRE block: HIV Rev-RRE protein-RNA interaction inhibition | P05866 | Rev peptide-RRE RNA binding, FRET | inhibition, % at 8 µM | 0.79% of 97,000 active | AID 704;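 active = inhibition above the screen-wide mean plus 3 SD, cut at about 35% in these data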;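 note: 0% = median DMSO wells and 100% = median Neomycin B control wells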
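Probe or stimulus: fluorescein-Rev peptide as binding partner; assay system: Cy5-tagged RRE RNA duplex with fluorescein-tagged Rev peptide; timing: 5 min compound–RNA preincubation, then 15 min with peptide, 25 °C; medium: HEPES pH 7.5 buffer with KCl, MgCl2, NaCl and EDTA; signal: fluorescein-to-Cy5 FRET, 480 nm excitation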
NFkB transloc pot: enhances IL-1B driven NFkB nuclear translocation; activation, % at 2 µM; HUVEC IL-1B NFkB p65 nuclear translocation imaging; AID 819; 0.3% of 94,000 active;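 active = activation above 40%, about the mean plus 3 SD, also judged a hit on visual image review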;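 note: percent activation is computed from the nuclear over cytoplasmic p65 intensity ratio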
Measles CPE: protection of cells from measles virus; protection (pct of control), % at 4 µM; Measles virus-infected cells, CPE protection, absorbance; 1.5% of 140,000 active; in the data active = protection mostly above about 24%, no sharp cut-off; inactive = mostly below about 26%
HUVEC tox IL1B: toxic to HUVEC cells under IL-1B stimulation | AID 845 | cell count reduction, % at 2 µM | HUVEC cell count loss, Hoechst imaging, IL-1B stimulated | 0.41% of 94,000 active;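 active = cell count reduction more than 3 SD above the screen-wide mean, cut at about 70% in these data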;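 note: normalized per plate to untreated control cells as the no-loss baseline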
NFkB transloc inh: blocks IL-1B driven NFkB nuclear translocation in HUVEC cells; 0.43% of 94,000 active; AID 796; inhibition, % at 2 µM; HUVEC IL-1B NFkB p65 nuclear translocation imaging;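 active = inhibition above about 30% together with a positive call from visual inspection of the well image, limit read from the data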;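 note: nuclear over cytoplasmic p65 intensity ratio measured by imaging; 0% = IL-1B stimulated DMSO wells and 100% = unstimulated DMSO wells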
FAK inh: blocks human focal adhesion kinase activity. biochemical FAK kinase activity assay. inhibition, %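 (tested at 7 µM)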. 0.84% of 97,000 active. AID 727; in the data active = inhibition above about 19%;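 note: 0% = DMSO and 100% = reference compound high control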
Active calls of the source: *; ? = inconclusive; nt = no result shown; [ ] = another dose, or the depositor's remark.

SMILES	Rev-RRE block	NFkB transloc pot	Measles CPE	HUVEC tox IL1B	NFkB transloc inh	FAK inh
Cc1ccc(-c2csc(N3CCC(NS(=O)(=O)c4ccc5c(c4)OCCO5)CC3)n2)cc1	2	1	44	-14	-1	2
CC1(C(=O)NCCN2CCOCC2)C=CC2(CCCCC2)N1C(=O)c1ccccc1 (stereo not given)	nt	nt	4	nt	nt	nt
N#C/C(=C\c1ccc(N2CCOCC2)o1)c1nc2ccccc2[nH]1	136*[fluorescence artefact?]	-16	4	-7	16	7
CCOc1ccc(-c2nc(-c3cccnc3)no2)cc1	-2	21	34*	-16	-21	-2
CNc1ccc(Br)cc(C(=O)/C=C/c2cccc(OC)c2OC)c1=O	65*	-1	6	-40	1	1
O=C1/C(=C/c2ccc(N3CCOCC3)o2)SC(=Nc2ccccc2)N1CCc1c[nH]c2ccccc12	136*[fluorescence artefact?]	-50	5	-9	?	2
CCN(CC)S(=O)(=O)c1ccc(NC(=O)C(OC)c2ccccc2)cc1 (stereo not given)	3	-98	25	90*	98*	-6
CS(=O)(=O)N1CCc2cc(-c3csc(NC(=O)C(c4ccccc4)c4ccccc4)n3)ccc21	8	1	6	-5	-1	0
O=C(NC1CC1)C1CC(=O)N(C2CCCCC2)C1 (stereo not given)	6	121*	11	5	-121	-4
Cc1nnc(N2C(=O)C(O)=C(C(=O)c3ccco3)C2c2ccc(C(C)C)cc2)s1 (stereo not given)	nt	nt	8	nt	nt	nt
CCOC(=O)CN(c1ccccn1)S(=O)(=O)c1ccccc1	-1	6	35*	4	-6	-2
O=C(N/N=C/c1cccc([N+](=O)[O-])c1)C1CC(=O)N(c2ccc(Cl)cc2)C1 (stereo not given)	11	-5	72*	-32	5	3
CCc1nc2ccc(C)cc2c(C(=O)NC2CCCCC2C)c1C (stereo not given)	1	1	3	2	-1	11
O=C(CCSc1nnc(-c2ccncc2)o1)Nc1ccccc1Cl	-7	-9	30*	-52	10	0
C=CCn1c(NCCO)nc2c1c(=O)n(C)c(=O)n2C	56*	nt	6	nt	nt	0
O=C(CN1CCN(S(=O)(=O)c2cc(Cl)ccc2Cl)CC1)Nc1ccc2c(c1)OCCO2	nt	nt	42*	nt	nt	nt
CCCCCCc1nc2ccccc2c(=O)n1NC(=O)c1c(O)c2cccc3c2n(c1=O)CC3	4	9	nt	-23	-9	0
CCOC(=O)CSc1nc2c(sc(=S)n2Cc2ccco2)c(=O)n1-c1ccccc1	11	4	2	-2	-4	11
Cc1nc2ccccc2n1CSc1ccccc1	nt	nt	29	nt	nt	nt
O=C(COC(=O)CCc1c[nH]c2ccccc12)NC(c1ccccc1)c1ccccc1	nt	nt	13	nt	nt	nt
O=C(c1nc2ncccn2n1)N1CCN(c2ccc(F)cc2)CC1	8	-4	34	-12	4	2
Cc1ccc(N/N=C(\C#N)C(=N)N2CCOCC2)cc1	nt	nt	5	nt	nt	nt
COc1ccc(OC)c(N(CC(=O)Nc2cccnc2)S(=O)(=O)c2ccc(OC)c(OC)c2)c1	2	-91	20	90*	91*	-1
Cc1nc2ccc(NS(=O)(=O)c3ccc4c(c3)OCCO4)cc2s1	4	13	4	2	-13	0
COc1cccc(NC(=O)COC(=O)COc2ccccc2[N+](=O)[O-])c1	nt	nt	4	nt	nt	nt
SMILES	Rev-RRE block	NFkB transloc pot	Measles CPE	HUVEC tox IL1B	NFkB transloc inh	FAK inh
CC(=O)c1nc(N2C(=O)CC(Cc3ccccc3)C2=O)sc1C (stereo not given)	nt	nt	9	nt	nt	nt
CCOC(=O)CSc1nc(C)cc(C)c1C#N	4	-50	4	-5	50*	1
COc1ccc(/C=C/c2ccncc2)cc1	1	-5	9	-25	5	3
CCN(CC)c1ccc2cc(-c3nc4ccccc4n3C)c(=O)oc2c1	132*[fluorescence artefact?]	-34	0	59	34*	-3
COc1ccc(-n2nnnc2-c2cnc3cc4c(cc3c2C)OCO4)cc1	0	-64	53*	54	?	2
COc1ccc2nc(/N=C/c3c(C)[nH]n(-c4ccc(C)cc4)c3=O)sc2c1	nt	nt	35	nt	nt	nt
CCC(=O)N1CCc2cc(S(=O)(=O)N3CCc4ccccc4C3)ccc21	6	-4	28*	1	4	1
N#Cc1ccccc1NC(=O)CSc1nnc(-c2ccccc2O)n1-c1ccccc1	6	0	17*	2	0	1
COc1cccc(CNCCNC(=O)c2ccco2)c1OC	-3	42*	14	-26	-42	0
Cc1cccc2nc(-c3ccccc3)nc(N[C@@H](CO)c3ccccc3)c12	nt	nt	11	nt	nt	nt
CCn1c(C)nc2cc(-c3nnc(-c4c(-c5ccccc5)noc4C)o3)ccc21	5	32	50*	-20	-32	4
COC1(OC)N=C(N)C2(C#N)C(c3ccccc3)NC(C)=CC12C#N (stereo not given)	7	0	6	-6	0	6
N#CC1=C(SCc2ccccc2)NC2=C(C(=O)CCC2)C1c1ccc2c(c1)OCO2 (stereo not given)	10	-14	9	-1	14	-2
Cc1nn(-c2ccccc2)c2nc(C(F)(F)F)[nH]c(=O)c12	nt	nt	41*	nt	nt	nt
O=C(O)CSc1c(-c2cccs2)[nH]c2ccccc12	nt	nt	40*	nt	nt	nt
CN1C=CC2=C(C#N)C(N)C(C#N)(C#N)[C@H](c3ccccc3)[C@H]2C1 (stereo not given in full)	60*	5	3	-11	-5	3
Cc1cccc(NC(=S)N2CCOCC2)c1C	nt	nt	3	nt	nt	nt
O=[N+]([O-])c1cc(Oc2cccnc2)cc([N+](=O)[O-])c1	nt	nt	55*	nt	nt	nt
COc1ccc(-c2cc(C(F)(F)F)nc(NCc3ccco3)n2)cc1OC	9	7	4	-20	-7	-1
Cc1cccc(OCC(=O)NNC(=O)c2cc3ccccc3oc2=O)c1	2	9	43*	20	-9	-2
Cc1cccc2nc(C(F)(F)F)nc(=O)n12	12	5	43*	20	-5	2
COc1ccc(-n2c(N)c(C(=O)NCc3ccco3)sc2=S)cc1	-5	4	4	-8	-4	0
O=C(Cn1nc(-c2ccccc2)ccc1=O)NCC1COCCO1 (stereo not given)	0	-98	6	89*	98*	-5
CCOC(=O)N1CCC(N2C(=O)c3ccccc3C2Nc2cc(C(=O)OC)cc(C(=O)OC)c2)CC1 (stereo not given)	-1	42*	5	10	-42	9
C=CCc1cc(/C=C2/NC(=O)N(CC)C2=O)cc(OCC)c1OCc1ccc(C(=O)O)cc1	nt	nt	14	nt	nt	nt
SMILES	Rev-RRE block	NFkB transloc pot	Measles CPE	HUVEC tox IL1B	NFkB transloc inh	FAK inh
CCn1cc(C(=O)O)c(=O)c2cc(F)c(N/N=C/c3ccccc3[N+](=O)[O-])cc21	nt	nt	8	nt	nt	nt
CCOc1ccc2[nH]c(=O)c(CN(Cc3cccs3)Cc3nnnn3C(C)(C)CC)cc2c1	-2	6	25	13	-6	0
O=C(OCC1CC(c2ccccc2)=NO1)c1ccc(Cl)cc1 (stereo not given)	5	50*	2	18	-50	6
COC(=O)NCC(C)OC(=O)Nc1cccc(Cl)c1 (stereo not given)	1	1	15	-47	-1	7
O=C(CSCc1ccc(Br)cc1)N1CCOCC1	4	42*	4	-16	-42	2
O=C(NC(=S)NNS(=O)(=O)c1ccccc1)c1ccccc1[N+](=O)[O-]	nt	nt	40	nt	nt	nt
Cc1c(O)nc(SCC(=O)Nc2ccc3c4c(cccc24)CC3)n(-c2ccc(F)cc2)c1=O	nt	nt	9	nt	nt	nt
CC1(C)CC(=O)C=C(Nc2ccc(C(=O)O)cc2)C1	18	20	23	-18	-20	0
CCCCCCCCCCCC(=O)N/N=C/c1ccco1	11	-22	14	-8	22	1
